# Hit rate of the full screen: of about 60,000 compounds, about 60 (0.1%) were called active.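 The calls were made as follows: active = activation above the screen-wide mean plus 3 SD (cut at about 4.5% in these data, passing the limit was not always enough); inactive = the rest, inconclusive results apart.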 Shown is part of a subset that was picked to be rich in actives.
# Target: Sphingosine 1-phosphate receptor 3 (Homo sapiens) (UniProt Q99500)
# Assay: human S1P3 receptor agonists, primary screen, cell-based, primary and confirmation, NFAT-BLA reporter (AID 373)
# Method in brief: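 material = human S1P3 NFAT-BLA reporter CHO cells | schedule = 4 h compound at 37 °C, 2 h substrate at RT | measured by = fluorescent BLA substrate, ex 405 nm, em 460/535 nm ratio | controls = 1 µM S1P reference | replication = primary once, confirmation triplicate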
# [1] = S1P3 NFAT-BLA reporter cells, agonism, FRET ratio, at 4.5 µM, stronger effect = higher value, relative to 1 µM S1P, basal subtracted
# Sphingosine 1-phosphate receptor 3 (Homo sapiens), sequence (Q99500 whole entry, looked up): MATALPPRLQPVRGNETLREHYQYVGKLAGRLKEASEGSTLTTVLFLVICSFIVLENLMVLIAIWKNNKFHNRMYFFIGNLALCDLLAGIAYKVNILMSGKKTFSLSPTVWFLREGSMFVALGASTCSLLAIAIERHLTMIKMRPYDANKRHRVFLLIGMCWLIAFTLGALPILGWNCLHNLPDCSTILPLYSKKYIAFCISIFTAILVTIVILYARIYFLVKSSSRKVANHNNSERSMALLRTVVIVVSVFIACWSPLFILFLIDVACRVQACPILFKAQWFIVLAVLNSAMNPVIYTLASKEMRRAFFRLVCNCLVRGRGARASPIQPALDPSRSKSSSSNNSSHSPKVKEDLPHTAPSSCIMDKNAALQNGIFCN
smiles,measurement,setting,value
CC(NC(=O)c1cc(-c2ccccc2)on1)c1ccccc1 (stereo not drawn),activation,[1],-1.3% (inactive)
O=C(Nc1ccc2c(c1)nc1n2CCCCC1)c1cc(S(=O)(=O)N2CCOCC2)ccc1Cl,activation,[1],-0.4% (inactive)
C=C(C)c1cccc(C(C)(C)NC(=O)N2CCN(c3ncccn3)CC2)c1,activation,[1],-0.9% (inactive)
CC(C)C(=O)Nc1c(C(=O)c2ccc(F)cc2)oc2ccccc12,activation,[1],-0.2% (inactive)
O=C(CN1CCOCC1)N1CCCc2c1c(=O)oc1ccc(OCc3ccccc3)cc21,activation,[1],-1% (inactive)
COCCOC(=O)C1=C(C)N=c2s/c(=C\c3cccs3)c(=O)n2C1c1cccs1 (stereo not drawn),activation,[1],-2% (inactive)
CC1(C)CC(=O)c2cc(OCC(=O)NCC3CCCO3)ccc2O1 (stereo not drawn),activation,[1],-0.8% (inactive)
CN(CCc1ccccn1)S(=O)(=O)c1ccc2c3c(cccc13)C(=O)N2,activation,[1],0.3% (inactive)
CC(=O)N1CC2(C)CN(C(C)=O)CC(C)(C1)C2=O,activation,[1],0% (inactive)
Cc1ccc2c(c1)sc1ncc(NC(=O)c3ccccc3)c(=O)n12,activation,[1],-1.1% (inactive)
O=C(NCCc1ccco1)c1nn(Cc2ccccc2)c(=O)c2ccccc12,activation,[1],0.7% (inactive)
Cc1ccnc(N2C(=O)c3ccccc3C2Nc2ccc3c(c2)OCCO3)c1 (stereo not drawn),activation,[1],0.3% (inactive)
COc1ccc(OC)c(NC(=O)CSc2nc3cccnc3n2C)c1,activation,[1],0.2% (inactive)
COc1ccc(Cn2c(=O)sc3ccccc32)cc1OC,activation,[1],-0.4% (inactive)
O=C(NC(c1ccccc1)c1ccccc1)N1CCN(CCO)CC1,activation,[1],0.8% (inactive)
CC(C)Cn1c(N)c(C(=O)NCc2cccs2)c2nc3ccccc3nc21,activation,"S1P3 NFAT-BLA reporter cells, agonism, FRET ratio; at 4.5 µM; stronger effect = higher value; relative to 1 µM S1P, basal subtracted",8.2% (active)
same,activation,"S1P3 NFAT-BLA reporter cells, agonism, FRET ratio; measured here: confirmation screen, triplicate average; at 4.5 µM; stronger effect = higher value; relative to 1 µM S1P, basal subtracted",5.4%
C=CCn1c(N)c(S(=O)(=O)c2cccs2)c2nc3ccccc3nc21,activation,[1],-0.5% (inactive)
C=CCn1c(N)c(C(=O)OCC(C)C)c2nc3ccccc3nc21,activation,[1],0.4% (inactive)
CCCOC(=O)CC1C(=O)NCCN1Cc1ccc(F)cc1 (stereo not drawn),activation,[1],0.3% (inactive)
COc1cc(OC)cc(C(=O)Nc2ncc3c(n2)CC(C)(C)CC3=O)c1,activation,[1],-1.1% (inactive)
CN1CCN(C(=O)c2ccc(NS(=O)(=O)c3ccccc3)cc2)CC1,activation,[1],-0.2% (inactive)
CCOc1cc(C(=O)N2CCc3cc(OC)c(OC)cc3C2)ccc1OC(F)F,activation,[1],-0.2% (inactive)
COc1ccc(S(=O)(=O)N2CCN(C(=O)c3cccs3)CC2)cc1OC,activation,[1],0% (inactive)
Cc1c2cnn(-c3ccccc3)c(=O)c2c(C)n1CCCC(=O)N1CCN(C)CC1,activation,[1],-1.3% (inactive)
COc1ccc(C(=O)OCC(=O)c2ccc(C)c(S(=O)(=O)N3CCOCC3)c2)cc1OC,activation,[1],-1% (inactive)
CC1(C)CC(CCC(=O)Nc2ccccc2Cl)C(=O)O1 (stereo not drawn),activation,[1],-0.9% (inactive)
Cc1ccccc1-n1c(SCC(=O)NCc2cccs2)nnc1-c1ccncc1,activation,[1],0.9% (inactive)
CC1(C)Oc2ccc(C(=O)N3CCOCC3)cc2N(CC(=O)Nc2ccccc2)C1=O,activation,[1],-0.1% (inactive)
CCCCc1nc2c(=O)[nH]c3ccccc3c2o1,activation,[1],-0.4% (inactive)
C=CCn1c(C2CC(=O)N(c3ccc(C)cc3)C2)nc2ccccc21 (stereo not drawn),activation,[1],-2.5% (inactive)
O=C(COc1ccccc1)N1CCc2ccccc2C1,activation,[1],0.4% (inactive)
CC(=O)CSc1nnc(CSc2ncccn2)n1C1CCCCC1,activation,[1],-0.6% (inactive)
CC1(C)CC(=O)C(C2=NC(C)(C)Cc3ccccc32)=C(O)C1,activation,[1],-2% (inactive)
CC(C)C(=O)Nc1cccc(C(=O)Nc2ccc3c(c2)OCO3)c1,activation,[1],-1.2% (inactive)
COc1ccc(OC)c2c1sc(=NC(=O)CN1C(=O)CCC1=O)n2C,activation,[1],-2.3% (inactive)
OCc1nc(CO)n(Cc2ccccc2)n1,activation,[1],-1% (inactive)
COc1ccc(N2C(=O)CN=C2Nc2cccc(C)c2C)cc1OC,activation,[1],0.2% (inactive)
CCCc1nnc(NC(=O)CN2C(=O)c3ccccc3S2(=O)=O)s1,activation,[1],-1% (inactive)
CCOC(=O)c1sc(/N=C/Nc2nc(C)c(C(=O)OCC)s2)nc1C,activation,[1],-1.5% (inactive)
N#CCCN(CCC#N)c1nnc(-c2ccccc2)s1,activation,[1],-0.2% (inactive)
CCOC(=O)C1C(=O)C=C(c2ccc(OC)cc2)CC1c1ccco1 (stereo not drawn),activation,[1],-1.9% (inactive)
Cc1nc(SC(C)C)[nH]c(=O)c1Cc1ccccc1,activation,[1],0.1% (inactive)
CCCc1cc(=O)oc2c(C)c(O)c(CN3CCCCC3)cc12,activation,[1],-2.1% (inactive)
CCC(=O)Nc1ccccc1C(=O)N1CCN(Cc2ccccc2)CC1,activation,[1],-1.1% (inactive)
NS(=O)(=O)c1ccc(NS(=O)(=O)/C=C/c2ccccc2)cc1,activation,[1],1.3% (inactive)
Cc1occc1C(=O)Nc1cccc(Cn2cccn2)c1,activation,[1],-0.4% (inactive)
COc1ncnc2sc3c(c12)CCCC3,activation,[1],-0.3% (inactive)
COc1ccc(C)cc1S(=O)(=O)NC1CCCCC1,activation,[1],-0.3% (inactive)
CCOc1cccc(/C(O)=C2/C(=O)C(=O)N(CCOC)C2c2ccncc2)c1 (stereo not drawn),activation,[1],-1.3% (inactive)
CCOC(=O)c1sc(NC(=O)C(CC)Sc2nccn2C)nc1C (stereo not drawn),activation,[1],-1.7% (inactive)
Cc1cccc(NC(=O)CN2CCCN(S(=O)(=O)c3ccc(Br)s3)CC2)c1,activation,[1],-1.4% (inactive)
CCOC(=O)c1cc(-c2nnc(-c3cc(OC)c(OC)c(OC)c3)o2)c(C)nc1C,activation,[1],-1.5% (inactive)
CCOC(=O)c1c(C(C#N)C#N)cc(C)nc1C,activation,[1],-3.8% (inactive)
O=C(Cn1nnc(-c2ccccc2)n1)NCc1ccccc1,activation,[1],-0.5% (inactive)
Cc1cc(C)nc(SCc2nnc(SCC(=O)Nc3ncc(C)s3)n2Cc2ccco2)n1,activation,[1],0% (inactive)
CCn1ncc(C2=NOC(C(=O)Nc3ccccc3C(=O)OC)C2)c1C (stereo not drawn),activation,[1],-0.6% (inactive)
CC1Cc2cc(/C(O)=C3\C(=O)C(=O)N(CCN4CCOCC4)C3c3ccccc3F)ccc2O1 (stereo not drawn),activation,[1],0.5% (inactive)
CC1CN(C(=O)CN2C(=O)NC(C)(c3ccccc3)C2=O)CC(C)O1 (stereo not drawn),activation,[1],1.6% (inactive)
O=C1NC(Nc2nc3ccccc3s2)(C(F)(F)F)C(=O)N1C1CCCCC1 (stereo not drawn),activation,[1],-0.5% (inactive)
Cc1nc(SCC(=O)Nc2cc(C)on2)c2c3c(sc2n1)CCCC3,activation,[1],-0.8% (inactive)
CCOc1ccc(NC(=O)N(CCC(C)C)C(C)c2ccco2)cc1 (stereo not drawn),activation,[1],-0.3% (inactive)
Cc1cc(=O)n(C)c(=O)n1CCCNc1ccccc1,activation,[1],-0.2% (inactive)

# Source: PubChem BioAssay AID373 (The Scripps Research Institute Molecular Screening Center, 2006)
